Assay results as given in ChEMBL document CHEMBL4665630, “Synthesis and biological evaluation of anthraquinone derivatives as allosteric phosphoglycerate mutase 1 inhibitors for cancer treatment” (Eur J Med Chem, 2019).

target: Phosphoglycerate mutase 1 (Homo sapiens, UniProt P18669); experiment: Inhibition of human recombinant PGAM1 by measuring decrease in OD by enzyme based assay; details: not given
Summary of the method: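 C-terminal His6-tagged PGAM1, Ni-NTA purified, 4.6 nM, preincubated with inhibitor in DMSO; coupled enolase/pyruvate kinase M2/LDH system in 100 mM Tris-HCl, 100 mM KCl, 5 mM MgCl2, 1 mM ADP, 0.2 mM NADH, 4 mM 3PG; NADH loss read at 340 nm. Counter-screen without PGAM1 using 4 mM 2PG. Mean ± s.d., n=3.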

Chain of Phosphoglycerate mutase 1 (P18669 whole entry): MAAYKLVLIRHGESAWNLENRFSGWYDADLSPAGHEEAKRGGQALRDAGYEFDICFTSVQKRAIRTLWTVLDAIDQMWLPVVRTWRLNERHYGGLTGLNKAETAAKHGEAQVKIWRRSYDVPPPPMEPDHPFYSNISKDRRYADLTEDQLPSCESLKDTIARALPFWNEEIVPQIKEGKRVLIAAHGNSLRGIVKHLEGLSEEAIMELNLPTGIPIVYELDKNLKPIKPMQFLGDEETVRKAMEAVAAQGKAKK

Row | Compound | IC50 [µM]
1 | COc1ccc(S(=O)(=O)Nc2cc3c(c(O)c2O)C(=O)c2ccccc2C3=O)c(OC)c1 | 2.86
2 | O=C1c2ccccc2C(=O)c2c1cc(NS(=O)(=O)c1ccc(N3CCCCC3)cc1)c(O)c2O | 0.33
3 | CS(=O)(=O)Nc1cc2c(c(O)c1O)C(=O)c1ccccc1C2=O | 5.37
4 | O=C1c2ccccc2C(=O)c2c1cc(NS(=O)(=O)c1cccc3cccnc13)c(O)c2O | 2.05
5 | COc1cccc(S(=O)(=O)Nc2cc3c(c(O)c2O)C(=O)c2ccccc2C3=O)c1 | 0.48
6 | O=C1c2ccccc2C(=O)c2c1cc(NS(=O)(=O)c1cccs1)c(O)c2O | 0.84

test system: NCI-H1299; experiment: Antiproliferative activity against human H1299 cells assessed as reduction in cell viability measured after 72 hrs by MTT assay; format: functional, cell-based; details: NCI-H1299, 72 h
Summary of the method: (§1)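 Cells grown in RPMI-1640 (H1299, PC9) or F-12K (A549) with 10% FBS and penicillin/streptomycin; 2000 H1299 or A549 or 1000 PC9 cells per well, attached 24 h, exposed to inhibitor 72 h; MTT 0.5 mg/mL for 4 h, absorbance at 570 nm; mean ± s.d., n=3.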

Row | Compound | IC50 [µM]
7 | COc1ccc(S(=O)(=O)Nc2cc3c(c(O)c2O)C(=O)c2ccccc2C3=O)c(OC)c1 | 20
8 | O=C1c2ccccc2C(=O)c2c1cc(NS(=O)(=O)c1ccc(N3CCCCC3)cc1)c(O)c2O | 10
9 | CS(=O)(=O)Nc1cc2c(c(O)c1O)C(=O)c1ccccc1C2=O | 28.5
10 | O=C1c2ccccc2C(=O)c2c1cc(NS(=O)(=O)c1cccc3cccnc13)c(O)c2O | 47.6
11 | COc1cccc(S(=O)(=O)Nc2cc3c(c(O)c2O)C(=O)c2ccccc2C3=O)c1 | 27.3
12 | O=C1c2ccccc2C(=O)c2c1cc(NS(=O)(=O)c1cccs1)c(O)c2O | 25.8

test system: A549; experiment: Antiproliferative activity against human A549 cells assessed as reduction in cell viability measured after 72 hrs by MTT assay; format: functional, cell-based; details: A549, 72 h; summary of the method: as §1

Row | Compound | IC50 [µM]
13 | O=C1c2ccccc2C(=O)c2c1cc(NS(=O)(=O)c1ccc(N3CCCCC3)cc1)c(O)c2O | 6.3

test system: PC-9; experiment: Antiproliferative activity against human PC-9 cells assessed as reduction in cell viability measured after 72 hrs by MTT assay; format: functional, cell-based; details: PC-9, 72 h; summary of the method: as §1

Row | Compound | IC50 [µM]
14 | O=C1c2ccccc2C(=O)c2c1cc(NS(=O)(=O)c1ccc(N3CCCCC3)cc1)c(O)c2O | 3
